Where “and” joins values, the source holds several entries; their conditions need not be identical. Equal entries are not always repeated.
Test system: U2OS
Assay: Multiplex assay against U2OS
Type: toxicity, cell-based
Settings: human, number of replicates 2
Outline: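 Live cells were stained at seeding with Hoechst33342, BioTracker Green Microtubule Cytoskeleton Dye, MitoTracker Red and Annexin V Alexa Fluor 680. Following compound addition, they were imaged on a CQ1 microscope at 37°C and 5% CO2 and gated by CellPathfinder machine learning into Hoechst high-intensity objects or normal cells, with normal cells split into healthy, pyknosed or fragmented nuclei and pyknosed cells into mitotic or apoptotic. Tubulin, mitochondrial-mass and membrane-permeability phenotypes are per cents of healthy-nucleus cells.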

[1] = 12 h, 1 µM, compound concentration 1 uM
[2] = 12 h, 10 µM, compound concentration 10 uM
[3] = 24 h, 1 µM, compound concentration 1 uM
[4] = 24 h, 10 µM, compound concentration 10 uM
[5] = 48 h, 1 µM, compound concentration 1 uM
[6] = 48 h, 10 µM, compound concentration 10 uM

## CSc1cc2c(cc1C(F)(F)F)N(C(=O)Nc1cccnc1)CC2
[1]
  Population Apoptotic (%): 33% and 45%
  Population Healthy Nuclei (%): 61% and 90%
  Population Hoechst High Intensity Objects (%): 0%
  Population Membrane Permeable-Phenotype (%): 0% and 2%
  Population Mitochondria Different-Phenotype (%): 0% and 1%
  Population Mitotic Cells (%): 66% and 54%
  Population Normal (%): 100%
  Population Pyknosed Nuclei (%): 17% and 8%
  Population Tubulin-Different-Phenotype (%): 71% and 84%
[2]
  Population Apoptotic (%): 42% and 66%
  Population Healthy Nuclei (%): 82% and 50%
  Population Hoechst High Intensity Objects (%): 0% and 3%
  Population Membrane Permeable-Phenotype (%): 0% and 7%
  Population Mitochondria Different-Phenotype (%): 0%
  Population Mitotic Cells (%): 57% and 33%
  Population Normal (%): 100% and 96%
  Population Pyknosed Nuclei (%): 12% and 11%
  Population Tubulin-Different-Phenotype (%): 94% and 38%
[3]
  Population Apoptotic (%): 60% and 26%
  Population Healthy Nuclei (%): 69% and 89%
  Population Hoechst High Intensity Objects (%): 0%
  Population Membrane Permeable-Phenotype (%): 3% and 1%
  Population Mitochondria Different-Phenotype (%): 0%
  Population Mitotic Cells (%): 40% and 73%
  Population Normal (%): 100%
  Population Pyknosed Nuclei (%): 12% and 6%
  Population Tubulin-Different-Phenotype (%): 66% and 84%
[4]
  Population Apoptotic (%): 100% and 45%
  Population Healthy Nuclei (%): 66% and 88%
  Population Hoechst High Intensity Objects (%): 2% and 0%
  Population Membrane Permeable-Phenotype (%): 0% and 1%
  Population Mitochondria Different-Phenotype (%): 0% and 1%
  Population Normal (%): 97% and 100%
  Population Pyknosed Nuclei (%): 11% and 7%
  Population Tubulin-Different-Phenotype (%): 58% and 93%
[5]
  Population Apoptotic (%): 83% and 46%
  Population Fragmented Nuclei (%): 6% and 2%
  Population Healthy Nuclei (%): 83% and 90%
  Population Hoechst High Intensity Objects (%): 3% and 0%
  Population Membrane Permeable-Phenotype (%): 6% and 1%
  Population Mitochondria Different-Phenotype (%): 0%
  Population Normal (%): 96% and 100%
  Population Pyknosed Nuclei (%): 10% and 6%
  Population Tubulin-Different-Phenotype (%): 67% and 85%
[6]
  Population Apoptotic (%): 29% and 42%
  Population Fragmented Nuclei (%): 3% and 10%
  Population Healthy Nuclei (%): 89% and 75%
  Population Hoechst High Intensity Objects (%): 0% and 2%
  Population Membrane Permeable-Phenotype (%): 1% and 0%
  Population Mitochondria Different-Phenotype (%): 0%
  Population Mitotic Cells (%): 70% and 57%
  Population Normal (%): 100% and 98%
  Population Pyknosed Nuclei (%): 7% and 14%
  Population Tubulin-Different-Phenotype (%): 94% and 40%

## CC(C)c1c(NC(=O)Nc2ccc(Cl)cc2)c(=O)n(-c2ccccc2)n1C
[1]
  Population Apoptotic (%): 33% and 32%
  Population Healthy Nuclei (%): 66% and 85%
  Population Hoechst High Intensity Objects (%): 0%
  Population Membrane Permeable-Phenotype (%): 0%
  Population Mitochondria Different-Phenotype (%): 0%
  Population Mitotic Cells (%): 66% and 68%
  Population Normal (%): 100%
  Population Pyknosed Nuclei (%): 10% and 9%
  Population Tubulin-Different-Phenotype (%): 65% and 81%
[2]
  Population Apoptotic (%): 100% and 43%
  Population Hoechst High Intensity Objects (%): 0%
  Population Membrane Permeable-Phenotype (%): 0% and 2%
  Population Mitochondria Different-Phenotype (%): 0%
  Population Normal (%): 100% and 99%
  Population Pyknosed Nuclei (%): 6%
  Population Tubulin-Different-Phenotype (%): 85% and 66%
[3]
  Population Apoptotic (%): 50% and 26%
  Population Healthy Nuclei (%): 68% and 89%
  Population Hoechst High Intensity Objects (%): 0%
  Population Membrane Permeable-Phenotype (%): 0% and 1%
  Population Mitochondria Different-Phenotype (%): 0%
  Population Mitotic Cells (%): 50% and 73%
  Population Normal (%): 100% and 99%
  Population Pyknosed Nuclei (%): 15% and 7%
  Population Tubulin-Different-Phenotype (%): 61% and 84%
[4]
  Population Apoptotic (%): 100% and 36%
  Population Healthy Nuclei (%): 32% and 87%
  Population Hoechst High Intensity Objects (%): 0%
  Population Membrane Permeable-Phenotype (%): 0% and 2%
  Population Mitochondria Different-Phenotype (%): 0%
  Population Normal (%): 100%
  Population Pyknosed Nuclei (%): 2% and 8%
  Population Tubulin-Different-Phenotype (%): 64% and 78%
[5]
  Population Apoptotic (%): 50% and 49%
  Population Fragmented Nuclei (%): 12% and 3%
  Population Healthy Nuclei (%): 72% and 88%
  Population Hoechst High Intensity Objects (%): 0%
  Population Membrane Permeable-Phenotype (%): 0% and 1%
  Population Mitochondria Different-Phenotype (%): 0%
  Population Mitotic Cells (%): 50%
  Population Normal (%): 100% and 99%
  Population Pyknosed Nuclei (%): 15% and 7%
  Population Tubulin-Different-Phenotype (%): 62% and 85%
[6]
  Population Apoptotic (%): 100% and 55%
  Population Healthy Nuclei (%): 31% and 91%
  Population Hoechst High Intensity Objects (%): 0%
  Population Membrane Permeable-Phenotype (%): 0% and 1%
  Population Mitochondria Different-Phenotype (%): 0%
  Population Normal (%): 100%
  Population Pyknosed Nuclei (%): 1% and 5%
  Population Tubulin-Different-Phenotype (%): 77% and 80%

Reference: ChEMBL document CHEMBL5303300, “EUbOPEN Chemogenomics Library - Multiplex” (2023)
